SMILES strings stand for the structures. In brackets after ≈: the same amount, converted by molar mass. Activity calls are given as the source filed them. No cut-off for these calls is given here.

The results in this text go back to ChEMBL document CHEMBL3045423, “Cynodontin: a fungal metabolite with antifungal properties” (J Agric Food Chem, 2003).

Data set [1] deals with Solanum melongena. Put plainly: Phytotoxicity in Solanum melongena (eggplant) assessed as seed germination at 250 mg/mL applied as seed dressings after 8 to 14 days (reference value: 84.7 +/- 2.3%). The class given is organism-based. Conditions: in vivo.
The subject of data set [2] is Lactuca sativa. Put plainly: Phytotoxicity in Lactuca sativa (lettuce) assessed as seed germination at 250 mg/mL applied as seed dressings after 8 to 14 days (reference value: 90 +/- 5.3%). The class given is organism-based. The settings on record: in vivo.
In data set [3] the test system is Botrytis cinerea. The data set can be described thus: Antifungal activity against Botryotinia fuckeliana assessed as inhibition of conidia germination at 1 to 10 ug/mL after 5 hr by light adverse phase microscopic analysis. The class given is functional, organism-based. In outline: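 B. cinerea conidia (10^6/mL in water) applied as 0.2 mL droplets onto water-agar (agar plus deionized water) with or without test substance added in acetone. Incubated 5 h in the dark at 25 °C. Percent germination scored from 200 conidia per dish under light microscopy.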

Data set [4] has as its system Verticillium dahliae. Put plainly: Antifungal activity against Verticillium dahliae assessed as mycelial growth inhibition after 4 to 8 days. The class given is functional. The settings on record: read-out: ED50 (the source's name). In outline:
(§1)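 Test substance added in acetone (solvent at most 0.8% in treated and control plates) to sterilized potato dextrose agar. Plates inoculated with 0.5 cm mycelial blocks and incubated in the dark at 25 °C for 4-8 days depending on species. Linear growth inhibition estimated from colony diameter.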

The test system of data set [5] is Brassica oleracea. The data set can be described thus: Phytotoxicity in Brassica oleracea (cabbage) assessed as seed germination at 250 mg/mL applied as seed dressings after 8 to 14 days (reference value: 90 +/- 5.3%). The class given is organism-based. Conditions: in vivo.
Data set [6] has as its system Brassica oleracea. Put plainly: Phytotoxicity in Brassica oleracea (broccoli) assessed as seed germination at 250 mg/mL applied as seed dressings after 8 to 14 days (reference value: […] +/- 4.2%). The class given is organism-based. The settings on record: in vivo.
Data set [7] concerns Sclerotinia sclerotiorum. Put plainly: Antifungal activity against Sclerotinia sclerotiorum assessed as mycelial growth inhibition after 4 to 8 days. The class given is functional. The settings on record: read-out: ED50 (the source's name). Put shortly: as §1
Data set [8] has as its system Capsicum annuum. Put plainly: Phytotoxicity in Capsicum annuum (pepper) assessed as seed germination at 250 mg/mL applied as seed dressings after 8 to 14 days (reference value: 84.7 +/- 4.6%). Conditions: in vivo. The class given is organism-based.
The subject of data set [9] is Botrytis cinerea. Put plainly: Antifungal activity against Botryotinia fuckeliana assessed as mycelial growth inhibition after 4 to 8 days. The class given is functional. Conditions: read-out: ED50 (the source's name). Put shortly:
as §1

Data set [10] has as its system Sclerotinia minor. The data set can be described thus: Antifungal activity against Sclerotinia minor assessed as mycelial growth inhibition after 4 to 8 days. The class given is functional. The settings on record: read-out: ED50 (the source's name). In outline: as §1
Data set [11] relates to Cucumis melo. Put plainly: Phytotoxicity in Cucumis melo (muskmelon) assessed as seed germination at 250 mg/mL applied as seed dressings after 8 to 14 days (reference value: 90 +/- 2%). The class given is organism-based. Conditions: in vivo.
The subject of data set [12] is Solanum lycopersicum. Put plainly: Phytotoxicity in Solanum lycopersicum (tomato) assessed as seed germination at 250 mg/mL applied as seed dressings after 8 to 14 days (reference value: 94 +/- 2%). The class given is organism-based. The settings on record: in vivo.
Data set [13] concerns Cucumis sativus. Put plainly: Phytotoxicity in Cucumis sativus (cucumber) assessed as seed germination at 250 mg/mL applied as seed dressings after 8 to 14 days (reference value: […] +/- 1.2%). The settings on record: in vivo. The class given is organism-based.
Data set [14] has as its system Brassica oleracea var. botrytis (cauliflower). The data set can be described thus: Phytotoxicity in Brassica oleracea var. botrytis assessed as seed germination at 250 mg/mL applied as seed dressings after 8 to 14 days (reference value: 97.3 +/- 1.2%). The settings on record: in vivo.

With `O=C1c2ccccc2C(=O)c2ccccc21` [ANTHRAQUINONE], the Activity in data set [1] came to 82.7%; in [2] it was 88%; in data set [5] it was 88%; in data set [6], 87.3%; in data set [8] it was 85.3%. Further, the inhibition entry in data set [3] was “inactive”. Also, the EC50 in [4], in data set [7], in data set [9] and in [10] was > 100 µg/mL each time.
Take `Cc1cc(O)c2c(c1)C(=O)c1cccc(O)c1C2=O` [CHRYSOPHANOL]: the inhibition result in data set [3] is “inactive”. The EC50 in data set [4] was > 100 µg/mL; in [7], > 100 µg/mL; in data set [9], > 100 µg/mL; in data set [10], 74.1 µg/mL (≈ 292 µM).
Turning to `Cc1cc(O)c2c(c1O)C(=O)c1c(O)ccc(O)c1C2=O` [Cynodontin], the Activity in data set [1] turned out to be 82.7%; in [2], 96.7%; in data set [5] it was 89.3%; in [11] it was 90.7%; in data set [6], 88%; in data set [12], 95.3%. Also, the Activity is reported as 84.7% in data set [8], 94% in data set [13] and 96.7% in [14]. Further, in [3], the inhibition result is “inactive”. Also, the EC50 in data set [4] is 11.5 µg/mL (≈ 40.3 µM); in data set [7], 5.52 µg/mL (≈ 19.3 µM); in data set [9] it was 5.25 µg/mL (≈ 18.3 µM); in data set [10], 4.31 µg/mL (≈ 15.1 µM).
`Cc1cc(O)c2c(c1)C(=O)c1cc(O)cc(O)c1C2=O` [EMODIN]: the inhibition result in data set [3] was “inactive”. Further, the EC50 in data set [4] was > 100 µg/mL; in data set [7] it was 66.5 µg/mL (≈ 246 µM); in [9], 41.2 µg/mL (≈ 153 µM); in data set [10] it was 38.9 µg/mL (≈ 144 µM).
